Results as given in ChEMBL document CHEMBL4229410, “Facile construction of fused benzimidazole-isoquinolinones that induce cell-cycle arrest and apoptosis in colorectal cancer cells” (Bioorg Med Chem, 2018).
Activity calls are given as the source filed them. No cut-off for these calls is given here.

Tests used:
[1] = tested on: Epidermal growth factor receptor (Homo sapiens), P00533 [L858R]; assay: Inhibition of partial length human EGFR (R669 to V1011 residues) L858R mutant expressed in bacterial expression system assessed as residual activity at 5 uM by KINOMEscan assay relative to control
[2] = target: Tyrosine-protein kinase JAK3 (Homo sapiens, UniProt P52333); assay: Binding affinity to human JAK3 JH1 catalytic domain (I781 to S1124 residues) expressed in mammalian expression system by KINOMEscan assay
[3] = target: Serine/threonine-protein kinase pim-1 (Homo sapiens, UniProt P11309); assay: Binding affinity to human PIM1 (A15 to K313 residues) expressed in bacterial expression system by KINOMEscan assay
[4] = target: T1, Dual specificity mitogen-activated protein kinase kinase 1 (Homo sapiens, UniProt Q02750); assay: Binding affinity to full length human MEK1 (M1 to V393 residues) expressed in mammalian expression system by KINOMEscan assay
[5] = target: Tyrosine-protein kinase ABL1 (Homo sapiens, UniProt P00519); assay: Inhibition of human non-phosphorylated ABL1 (S229 to K512 residues) expressed in mammalian expression system assessed as residual activity at 5 uM by KINOMEscan assay relative to control
Aurora kinase B = Aurora kinase B (Homo sapiens, UniProt Q96GD4); assay: Binding affinity to human AURKB (D25 to A303 residues) expressed in mammalian expression system by KINOMEscan assay
[6] = target: Inhibitor of nuclear factor kappa-B kinase subunit beta (Homo sapiens, UniProt O14920); assay: Binding affinity to full length human IKKbeta (M1 to S756 residues) expressed in mammalian expression system by KINOMEscan assay
[7] = target: T2, Serine/threonine-protein kinase PAK 4 (Homo sapiens, UniProt O96013); assay: Inhibition of partial length human PAK4 (Q144 to R438 residues) expressed in bacterial expression system assessed as residual activity at 5 uM by KINOMEscan assay relative to control
HT-29 [8] = assay: Inhibition of PI3K in human HT-29 cells assessed as reduction in AKT phosphorylation at T308 residue up to 75 uM after 48 hrs by Western blot analysis; assay type: cell-based
HT-29 [9] = assay: Induction of apoptosis in human HT-29 cells assessed as early apoptotic cells at 25 uM after 48 hrs by Annexin-V-FITC/propidium iodide staining based flow cytometry (reference value: 1%); assay type: functional
[10] = target: MAP kinase-activated protein kinase 2 (Homo sapiens, UniProt P49137); assay: Inhibition of human MAPKAPK2 (V48 to D345 residues) expressed in bacterial expression system assessed as residual activity at 5 uM by KINOMEscan assay relative to control
SW-620 [11] = assay: Cell cycle arrest in human SW620 cells assessed as increase in accumulation at G2/M-phase after 48 hrs by propidium iodide staining based flow cytometry; assay type: functional
HT-29 [12] = assay: Induction of apoptosis in human HT-29 cells assessed as increase in apoptotic bodies after 48 hrs by Hoechst 33342 staining based fluorescence microscopic analysis; assay type: functional, cell-based
Summary of the method: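 HT29 cells in 24-well plates were treated at 0, 25, 50 or 75 μM for 48 h and fixed 20 min in 4% paraformaldehyde. After Hoechst 33342 staining for 15 min at 37 °C, apoptotic bodies and chromatin condensation were scored by fluorescence microscopy.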

[13] = tested on: Serine/threonine-protein kinase B-raf (Homo sapiens), P15056 [V600E]; assay: Inhibition of human BRAF (S429 to E741 residues) V600E mutant expressed in mammalian expression system assessed as residual activity at 5 uM by KINOMEscan assay relative to control
[14] = target: T2, Serine/threonine-protein kinase PAK 4; assay: Binding affinity to partial length human PAK4 (Q144 to R438 residues) expressed in bacterial expression system by KINOMEscan assay
[15] = target: Serine/threonine-protein kinase PAK 2 (Homo sapiens, UniProt Q13177); assay: Inhibition of partial length human PAK2 (P151 to R525 residues) expressed in bacterial expression system assessed as residual activity at 5 uM by KINOMEscan assay relative to control
[16] = target: Serine/threonine-protein kinase PLK4 (Homo sapiens) (UniProt O00444); assay: Inhibition of partial length human PLK4 (M1 to S273 residues) expressed in mammalian expression system assessed as residual activity at 5 uM by KINOMEscan assay relative to control
[17] = target: Mitogen-activated protein kinase 8 (Homo sapiens, UniProt P45983); assay: Inhibition of full length human JNK1 (M1 to Q384 residues) expressed in mammalian expression system assessed as residual activity at 5 uM by KINOMEscan assay relative to control
[18] = target: Mitogen-activated protein kinase 10 (Homo sapiens, UniProt P53779); assay: Binding affinity to human JNK3 (V28 to Q422 residues) expressed in mammalian expression system by KINOMEscan assay
[19] = target: T1, Dual specificity mitogen-activated protein kinase kinase 1; assay: Inhibition of full length human MEK1 (M1 to V393 residues) expressed in mammalian expression system assessed as residual activity at 5 uM by KINOMEscan assay relative to control
SW-620 [20] = assay: Cell cycle arrest in human SW620 cells assessed as accumulation at G1-phase at 75 uM after 48 hrs by propidium iodide staining based flow cytometry (reference value: 40.56%); assay type: functional
[21] = target: Serine/threonine-protein kinase 32C (Homo sapiens, UniProt Q86UX6); assay: Binding affinity to human YANK3 (M68 to G486 residues) expressed in bacterial expression system by KINOMEscan assay
[22] = target: Bone morphogenetic protein receptor type-2 (Homo sapiens) (UniProt Q13873); assay: Inhibition of human BMPR2 (R179 to Q526 residues) expressed in mammalian expression system assessed as residual activity at 5 uM by KINOMEscan assay relative to control
HT-29 [23] = assay: Induction of apoptosis in human HT-29 cells assessed as live cells at 25 uM after 48 hrs by Annexin-V-FITC/propidium iodide staining based flow cytometry (reference value: 93.2%); assay type: functional
Homo sapiens = species: Homo sapiens; assay: Inhibition of PI3K in human SW620 cells assessed as reduction in AKT phosphorylation at S473 residue up to 75 uM after 48 hrs by Western blot analysis; assay type: cell-based
[24] = target: Cyclin-dependent kinase 19 (Homo sapiens, UniProt Q9BWU1); assay: Binding affinity to human CDK11 (M1 to N360 residues) expressed in bacterial expression system by KINOMEscan assay
[25] = target: Serine/threonine-protein kinase PAK 1 (Homo sapiens, UniProt Q13153); assay: Binding affinity to human PAK1 (S149 to H545 residues) expressed in bacterial expression system by KINOMEscan assay
[26] = target: Tyrosine-protein kinase receptor UFO (Homo sapiens, UniProt P30530); assay: Binding affinity to human AXL (R497 to Y821 residues) expressed in bacterial expression system by KINOMEscan assay
[27] = target: Phosphatidylinositol 4-phosphate 3-kinase C2 domain-containing subunit beta (Homo sapiens, UniProt O00750); assay: Inhibition of human PIK3C2B (M1 to L1634 residues) expressed in mammalian expression system assessed as residual activity at 5 uM by KINOMEscan assay relative to control

## CC(C)CN(C(=O)c1cccnc1)c1c2ccccc2c(=O)n2c1[nH]c1ccccc12
[1]
  Activity: 92%
[2]
  Kd: ≥ 5 µM
[3]
  Kd: ≥ 5 µM
[4]
  Kd: ≥ 5 µM
[5]
  Activity: 65%
Aurora kinase B
  Kd: ≥ 5 µM
[6]
  Kd: ≥ 5 µM
[7]
  Activity: 82%
HT-29 [8]
  inhibition: Active
HT-29 [9]
  Activity: 0.9%
[10]
  Activity: 100%
SW-620 [11]
  Activity: Dose-dependent effect
HT-29 [12]
  Activity: Dose-dependent effect
[13]
  Activity: 100%
[14]
  Kd: ≥ 5 µM
[15]
  Activity: 100%
[16]
  Activity: 100%
[17]
  Activity: 69%
[18]
  Kd: ≥ 5 µM
[19]
  Activity: 91%
SW-620 [20]
  Activity: 31.67%
[21]
  Kd: ≥ 5 µM
[22]
  Activity: 100%
HT-29 [23]
  Activity: 88.4%
Homo sapiens
  inhibition: Active
[24]
  Kd: ≥ 5 µM
[25]
  Kd: ≥ 5 µM
[26]
  Kd: ≥ 5 µM
[27]
  Activity: 97%
